The first test concerns the target T1, 5-hydroxytryptamine receptor 2A (Homo sapiens, UniProt P28223). Kind of test: Binding affinity against 5-hydroxytryptamine 2A receptor in humans. In a few lines:
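Membranes of transfected COS-7 cells expressing human 5-HT2A, with 1.0 nM [3H]ketanserin, room temperature, 60 min. 10 µM altanserin as blank. Filtration and scintillation counting. Ki obtained by Cheng-Prusoff from the radioligand apparent Kd.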
T1 sequence (P28223 whole entry): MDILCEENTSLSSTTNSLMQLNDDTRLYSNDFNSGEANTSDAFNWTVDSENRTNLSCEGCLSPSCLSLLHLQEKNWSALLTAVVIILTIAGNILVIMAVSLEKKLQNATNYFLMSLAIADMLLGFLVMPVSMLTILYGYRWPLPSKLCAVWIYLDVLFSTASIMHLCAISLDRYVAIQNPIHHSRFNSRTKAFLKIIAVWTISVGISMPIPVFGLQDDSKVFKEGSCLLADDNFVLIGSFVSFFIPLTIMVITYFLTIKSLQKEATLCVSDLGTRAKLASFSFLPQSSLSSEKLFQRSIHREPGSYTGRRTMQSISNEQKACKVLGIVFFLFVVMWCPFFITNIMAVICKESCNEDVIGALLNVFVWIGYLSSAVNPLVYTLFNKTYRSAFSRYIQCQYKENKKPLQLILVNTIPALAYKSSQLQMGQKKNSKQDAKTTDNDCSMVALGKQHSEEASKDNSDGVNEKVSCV
For orientation: Ki means the equilibrium dissociation constant of an inhibitor or competing ligand from its target. A high value points to weaker binding. Compound `O=C(c1ccc(F)cc1)C1CCN(CCn2c(=S)[nH]c3ccccc3c2=O)CC1` [ALTANSERIN] had a Ki of 0.3 nM.

The next test concerns the target T1, 5-hydroxytryptamine receptor 2A. Put plainly: Tested on genetically transfected COS7 cell membranes selectively expressing human 5-hydroxytryptamine 2A receptor, using [3H]ketanserin as radioligand. It counts as cell-based, COS-7. The gist of the method:
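Membranes of transfected COS-7 cells expressing human 5-HT2A, with 1.0 nM [3H]ketanserin, room temperature, 60 min. 10 µM altanserin as blank. Filtration and scintillation counting. Competition curves over ≥6 concentrations yield IC50 ± SE. Ki obtained by Cheng-Prusoff from the radioligand apparent Kd.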
In the case of `OC(c1ccc(F)cc1)C1CCN(CCc2ccc(I)cc2)CC1` (stereo unspecified), the Ki worked out at 32.1 nM.

In turn, `OC(c1ccc(F)cc1)C1CCN(Cc2ccccc2I)CC1` (stereo unspecified) came in with a Ki of over 10000 nM.

For the compound `O=[N+]([O-])c1ccc(C(O)C2CCN(CCc3ccccc3)CC2)cc1` (stereo unspecified), the affinity corresponds to a Ki of 1.15 nM.

The compound `O=C(c1ccc(F)cc1)C1CCN(Cc2cccc(I)c2)CC1` returned a Ki of 12.7 nM.

Compound `OC(c1ccc(F)cc1)C1CCN(CCc2cccc(I)c2)CC1` (stereo unspecified) came in with a Ki of 13.1 nM.

Compound `OC(c1ccc(F)cc1)C1CCN(Cc2cccc(I)c2)CC1` (stereo unspecified) displayed a Ki of over 10000 nM.

On to `O=C(c1ccc([N+](=O)[O-])cc1)C1CCN(CCc2ccccc2)CC1`, for which the Ki came to 9.34 nM.

Turning to `O=C(c1ccc(F)cc1)C1CCN(Cc2ccccc2I)CC1`, the affinity, expressed as Ki, was 191 nM.

For `O=C(c1ccc(F)cc1)C1CCN(Cc2ccc(I)cc2)CC1`, the Ki amounted to 227 nM.

As to `OC(c1ccc(F)cc1)C1CCN(Cc2ccc(I)cc2)CC1` (stereo unspecified), the Ki was over 10000 nM.

For the origin of these results see ChEMBL document CHEMBL1135426, “Synthesis, receptor potency, and selectivity of halogenated diphenylpiperidines as serotonin 5-HT2A ligands for PET or SPECT brain imaging” (J Med Chem, 2002).
